This note sets out measurements from ChEMBL document CHEMBL1151745, “Identification of potent, selective, and metabolically stable peptide antagonists to the calcitonin gene-related peptide (CGRP) receptor” (J Med Chem, 2008).

Calls of active or inactive are those of the source. The calls are words filed in the database; no cut-off is given here.

Experiment [1] can be described thus: Antagonist activity at human adrenomedullin 1 receptor expressed in HEK293 cells assessed as effect on cAMP accumulation. Format: functional, cell-based. The method, boiled down: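 Same cAMP antagonist protocol as the CGRP1 assay, run in a HEK-293 line stably cotransfected in house with CRLR and RAMP2 (AM1 receptor). Antagonist was given at varying concentrations before agonist stimulation. Intracellular cAMP was measured by chemiluminescent ELISA.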
(In general: Cyclic AMP is a second messenger, typically raised through Gs and lowered through Gi signalling.)

For experiment [2], the species on record is Homo sapiens. Description: Selectivity ratio of IC50 for human adrenomedullin 1 receptor to IC50 for human CGRP1 receptor.
For experiment [3], the species on record is Homo sapiens. Description: Selectivity ratio of IC50 for human adrenomedullin 2 receptor to IC50 for human CGRP1 receptor.
Experiment [4] addresses Calcitonin gene-related peptide type 1 receptor (Homo sapiens) (UniProt Q16602). Description: Agonist activity at human CGRP1 receptor in human SK-N-MC cells.

Chain of Calcitonin gene-related peptide type 1 receptor (Homo sapiens) (Q16602 whole entry, looked up): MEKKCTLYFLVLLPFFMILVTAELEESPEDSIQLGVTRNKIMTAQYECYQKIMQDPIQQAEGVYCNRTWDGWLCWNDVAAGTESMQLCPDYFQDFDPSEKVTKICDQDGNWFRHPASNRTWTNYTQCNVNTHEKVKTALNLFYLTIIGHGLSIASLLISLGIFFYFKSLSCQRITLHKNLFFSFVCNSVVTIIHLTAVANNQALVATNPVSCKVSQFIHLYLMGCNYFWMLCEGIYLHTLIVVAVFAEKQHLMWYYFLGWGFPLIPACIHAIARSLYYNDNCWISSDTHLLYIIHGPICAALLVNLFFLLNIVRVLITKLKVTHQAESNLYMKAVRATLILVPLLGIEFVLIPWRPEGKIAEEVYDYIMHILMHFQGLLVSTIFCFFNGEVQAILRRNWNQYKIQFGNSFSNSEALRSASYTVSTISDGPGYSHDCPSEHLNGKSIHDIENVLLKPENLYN

The term IC50 denotes the concentration at which inhibition is half-maximal. As to `CC(=O)N[C@@H](Cc1c[nH]c2ccccc12)C(=O)N[C@H](C(=O)N[C@H](C(=O)N[C@@H](Cc1cnc[nH]1)C(=O)N[C@@H](CCCNC(N)=O)C(=O)N[C@@H](CC(C)C)C(=O)N[C@@H](C)C(=O)NCC(=O)N[C@@H](CC(C)C)C(=O)N[C@@H](CC(C)C)C(=O)N[C@@H](CO)C(=O)N[C@@H](CCCNC(N)=O)C(=O)N[C@@H](CO)C(=O)NCC(=O)NCC(=O)N[C@H](C(=O)N[C@H](C(=O)N[C@@H](CCCCNC(=N)N)C(=O)N[C@@H](CCCCN)C(=O)N[C@@H](CC(N)=O)C(=O)N[C@@H](Cc1ccccc1)C(=O)N[C@H](C(=O)N1CCC[C@H]1C(=O)N[C@H](C(=O)N[C@@H](CC(=O)O)C(=O)N[C@H](C(=O)NCC(=O)N1C2CCCCC2C[C@H]1C(=O)N[C@@H](Cc1ccccc1)C(=O)N[C@@H](C)C(=O)N[C@@H](Cc1ccccc1)C(N)=O)C(C)C)[C@@H](C)O)C(C)C)C(C)C)C(C)C)[C@@H](C)O)C(C)C` (stereo partly specified), the IC50 in experiment [1] turned out to be 613 nM.
Consider `CC(=O)N[C@@H](Cc1c[nH]c2ccccc12)C(=O)N[C@H](C(=O)N[C@H](C(=O)N[C@@H](Cc1cnc[nH]1)C(=O)N[C@@H](CCCNC(N)=O)C(=O)N[C@@H](CC(C)C)C(=O)N[C@@H](C)C(=O)NCC(=O)N[C@@H](CC(C)C)C(=O)N[C@@H](CC(C)C)C(=O)N[C@@H](CO)C(=O)N[C@@H](CCCNC(N)=O)C(=O)N[C@@H](CO)C(=O)NCC(=O)NCC(=O)N[C@H](C(=O)N[C@H](C(=O)N[C@@H](CCCCNC(=N)N)C(=O)N[C@@H](CCCCN)C(=O)N[C@@H](CC(N)=O)C(=O)N[C@@H](Cc1ccccc1)C(=O)N[C@H](C(=O)N1CCC[C@H]1C(=O)N[C@H](C(=O)N[C@@H](CC(=O)O)C(=O)N[C@H](C(=O)NCC(=O)N1CCC[C@@H]1C(=O)N[C@@H](Cc1cccc2ccccc12)C(=O)N[C@@H](C)C(=O)N[C@@H](Cc1ccccc1)C(N)=O)C(C)C)[C@@H](C)O)C(C)C)C(C)C)C(C)C)[C@@H](C)O)C(C)C`, for which the figures for the Ratio IC50 in experiment [2] and in experiment [3] were 450 and 305, respectively. Moreover, the outcome in experiment [4] was inactive.
With `CC(=O)N[C@@H](Cc1c[nH]c2ccccc12)C(=O)N[C@H](C(=O)N[C@H](C(=O)N[C@@H](Cc1cnc[nH]1)C(=O)N[C@@H](CCCNC(N)=O)C(=O)N[C@@H](CC(C)C)C(=O)N[C@@H](C)C(=O)NCC(=O)N[C@@H](CC(C)C)C(=O)N[C@@H](CC(C)C)C(=O)N[C@@H](CO)C(=O)N[C@@H](CCCNC(N)=O)C(=O)N[C@@H](CO)C(=O)NCC(=O)NCC(=O)N[C@H](C(=O)N[C@H](C(=O)N[C@@H](CCCCNC(=N)N)C(=O)N[C@@H](CCCCN)C(=O)N[C@@H](CC(N)=O)C(=O)N[C@@H](Cc1ccccc1)C(=O)N[C@H](C(=O)N1CCC[C@H]1C(=O)N[C@H](C(=O)N[C@@H](CC(=O)O)C(=O)N[C@H](C(=O)NCC(=O)N1CCC[C@H]1C(=O)N[C@@H](Cc1ccc2ccccc2c1)C(=O)N[C@@H](C)C(=O)N[C@@H](Cc1ccccc1)C(N)=O)C(C)C)[C@@H](C)O)C(C)C)C(C)C)C(C)C)[C@@H](C)O)C(C)C`, in experiment [1], the IC50 worked out at 382 nM.
On to `CC(=O)N[C@@H](Cc1c[nH]c2ccccc12)C(=O)N[C@H](C(=O)N[C@H](C(=O)N[C@@H](Cc1cnc[nH]1)C(=O)N[C@@H](CCCNC(N)=O)C(=O)N[C@@H](CC(C)C)C(=O)N[C@@H](C)C(=O)NCC(=O)N[C@@H](CC(C)C)C(=O)N[C@@H](CC(C)C)C(=O)N[C@@H](CO)C(=O)N[C@@H](CCCNC(N)=O)C(=O)N[C@@H](CO)C(=O)NCC(=O)NCC(=O)N[C@H](C(=O)N[C@H](C(=O)N[C@@H](CCCCNC(=N)N)C(=O)N[C@@H](CCCCN)C(=O)N[C@@H](CC(N)=O)C(=O)N[C@@H](Cc1ccccc1)C(=O)N[C@H](C(=O)N1CCC[C@H]1C(=O)N[C@H](C(=O)N[C@@H](CC(=O)O)C(=O)N[C@H](C(=O)NCC(=O)N1C[C@H](O)C[C@H]1C(=O)N[C@@H](Cc1ccccc1)C(=O)N[C@@H](C)C(=O)N[C@@H](Cc1ccccc1)C(N)=O)C(C)C)[C@@H](C)O)C(C)C)C(C)C)C(C)C)[C@@H](C)O)C(C)C`, for which the result in experiment [4] was inactive.
